Measured values reported in ChEMBL document CHEMBL1268932, “Discovery and SAR of a series of 4,6-diamino-1,3,5-triazin-2-ol as novel non-nucleoside reverse transcriptase inhibitors of HIV-1” (Bioorg Med Chem Lett, 2010).

Tests used:
[1] = test system: Human immunodeficiency virus 1; assay: Antiviral activity against HIV1 NL4-3 containing reverse transcriptase K103N mutation infected in human CEM-SS cells assessed as inhibition of virus-induced cytopathic effect; assay type: functional, organism-based; details: Human immunodeficiency virus 1, NL4-3, CEM-SS
[2] = target: Human immunodeficiency virus type 1 reverse transcriptase (Human immunodeficiency virus 1, UniProt Q72547); assay: Inhibition of wild type HIV1 reverse transcriptase
[3] = Cmax in rat at 4 mg/kg, po; assay type: ADME, organism-based; set-up: dose 4 mg/kg, route oral; details: in vivo
Method in brief: (§1)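 Rats dosed orally at 4 mg/kg and intravenously at 2 mg/kg. Plasma parameters were Cmax and AUC, plus t1/2, Vdss and clearance after the IV dose. Apparent oral bioavailability was derived from both routes.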

[4] = target: Human immunodeficiency virus type 1 reverse transcriptase (Human immunodeficiency virus 1, UniProt Q72547, V106A); assay: Inhibition of HIV1 reverse transcriptase V106A mutant
[5] = Clearance in rat at 4 mg/kg, po or 2 mg/kg, iv; assay type: ADME, organism-based; details: in vivo; method in brief: as §1
[6] = target: Human immunodeficiency virus type 1 reverse transcriptase (Human immunodeficiency virus 1, UniProt Q72547, L100I); assay: Inhibition of HIV1 reverse transcriptase L100I mutant
[7] = Half life in rat at 2 mg/kg, iv; assay type: ADME, organism-based; set-up: dose 2 mg/kg, route intravenous; details: in vivo; method in brief: as §1
[8] = test system: Human immunodeficiency virus 1; assay: Antiviral activity against wild type HIV1 NL4-3 infected in human CEM-SS cells assessed as inhibition of virus-induced cytopathic effect; assay type: functional, organism-based; details: Human immunodeficiency virus 1, NL4-3, CEM-SS
[9] = Oral bioavailability in rat at 4 mg/kg, po; assay type: ADME, organism-based; details: in vivo; method in brief: as §1
[10] = Toxicity in human CEM-SS cells; assay type: cell-based; details: read-out: TC50 (the source's name)
[11] = test system: Human immunodeficiency virus 1; assay: Antiviral activity against HIV1 NL4-3 containing reverse transcriptase Y181C mutation infected in human CEM-SS cells assessed as inhibition of virus-induced cytopathic effect; assay type: functional, organism-based; details: Human immunodeficiency virus 1, NL4-3, CEM-SS
[12] = target: Human immunodeficiency virus type 1 reverse transcriptase (Human immunodeficiency virus 1, UniProt Q72547, Y188L); assay: Inhibition of HIV1 reverse transcriptase Y188L mutant
[13] = Volume of distribution at steady state in rat at 4 mg/kg, po or 2 mg/kg, iv; assay type: ADME, organism-based; details: in vivo, read-out: Vdss; method in brief: as §1
[14] = AUC in rat at 4 mg/kg, po or 2 mg/kg, iv; assay type: ADME, organism-based; details: plasma; method in brief: as §1
[15] = test system: Human immunodeficiency virus 1; assay: Antiviral activity against wild type HIV1 assessed as inhibition of virus-induced cytopathic effect by cell based assay; assay type: functional, organism-based
Method in brief: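 Cell-based cytoprotection assay. The endpoint is EC50, the concentration giving 50% inhibition of the virus-induced cytopathic effect. Virus and cells were either HIV-1RF in CEM-SS cells or HIV-1IIIB in MT-4 cells.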

| Compound | IC50 [2] | EC50 [15] | further results |
| --- | --- | --- | --- |
| CN(Cc1ccc2occc2c1)c1nc(O)nc(Nc2c(F)cccc2-c2ccccc2)n1 | 8 nM | 5 nM | EC50 [1]: > 1000 nM; Cmax [3]: 3.8 µM; IC50 [4]: 9100 nM; clearance [5]: 5.17 mL/min/kg; IC50 [6]: 47 nM; half-life [7]: 1.45 h; EC50 [8]: 6 nM; bioavailability [9]: 38%; CC50 [10]: > 1000 nM; EC50 [11]: 100 nM; IC50 [12]: 6100 nM; Vd [13]: 0.35 L/kg; AUC [14]: 12.5 µM·h |
| CN(Cc1ccc2occc2c1)c1nc(O)nc(Nc2c(F)cc(F)cc2-c2ccccc2)n1 | 70 nM | 10 nM |  |
| Cc1cccc(-c2ccoc2)c1Nc1nc(O)nc(N(C)Cc2ccc3occc3c2)n1 | 80 nM | 7 nM |  |
| Cc1cccc(-c2ccccc2)c1Nc1nc(O)nc(N(C)Cc2ccc3c(c2)CCO3)n1 | 55 nM | 3 nM | EC50 [1]: > 1000 nM; Cmax [3]: 6.1 µM; IC50 [4]: 36700 nM; clearance [5]: 4.5 mL/min/kg; IC50 [6]: 70 nM; half-life [7]: 1.4 h; EC50 [8]: 6 nM; bioavailability [9]: 44%; CC50 [10]: > 1000 nM; EC50 [11]: 200 nM; IC50 [12]: 9500 nM; Vd [13]: 0.32 L/kg; AUC [14]: 15.6 µM·h |
| COc1nc(NCc2ccc3occc3c2)nc(Nc2c(C)cccc2-c2ccccc2)n1 | 2570 nM | 3000 nM |  |
| Oc1nc(NCc2ccc3cc[nH]c3c2)nc(Nc2cccc(Br)c2)n1 | 40000 nM | > 10000 nM |  |
| Oc1nc(NCc2ccc3cc[nH]c3c2)nc(Nc2cccc(Oc3ccccc3)c2)n1 | > 100000 nM | > 10000 nM |  |
| Cc1cccc(-c2ccccc2)c1Nc1nc(O)nc(NCc2ccc3occc3c2)n1 | 70 nM | 200 nM |  |
| CN(Cc1ccc2occc2c1)c1nc(O)nc(Nc2ccccc2N2CCOCC2)n1 | 4100 nM |  |  |
| O=C1Nc2ccc(Cl)cc2[C@@](C#CC2CC2)(C(F)(F)F)O1 [EFAVIRENZ] |  |  | EC50 [1]: > 1000 nM; CC50 [10]: > 1000 nM; EC50 [11]: 5 nM |
| Cc1ccnc2c1NC(=O)c1cccnc1N2C1CC1 [NEVIRAPINE] |  |  | EC50 [1]: > 1000 nM; EC50 [8]: 200 nM; CC50 [10]: > 1000 nM; EC50 [11]: > 1000 nM |

Now from value to compound, other results behind:

| IC50 [2] | EC50 [15] | Compound | further results |
| --- | --- | --- | --- |
| 90 nM | 130 nM | Cc1cccc(-c2ccccc2)c1Nc1nc(O)nc(N(C)Cc2ccc3c(c2)OCO3)n1 |  |
| 9700 nM | 12600 nM | Cc1cccc(-c2ccccc2)c1Oc1nc(O)nc(NCc2ccc3occc3c2)n1 |  |
| 23600 nM | 4000 nM | Cc1cccc(-c2ccccc2)c1Nc1nc(O)nc(OCc2ccc3occc3c2)n1 |  |
| > 100000 nM | > 50000 nM | Cc1cccc(-c2ccccc2)c1Oc1nc(N)nc(NCc2ccc3occc3c2)n1 |  |
| > 100000 nM |  | Fc1cccc(-c2ccccc2)c1Nc1nc(Cl)nc(NCc2ccc3occc3c2)n1 |  |
| 3500 nM | 7200 nM | Oc1nc(NCc2ccc3cc[nH]c3c2)nc(Nc2ccccc2-c2ccccc2)n1 |  |
| 500 nM | 900 nM | Cc1cccc(-c2ccccc2)c1Nc1nc(O)nc(NCc2ccc3cc[nH]c3c2)n1 |  |
| > 100000 nM |  | CC(C)(Nc1nc(O)nc(Nc2c(F)cccc2-c2ccccc2)n1)c1ccc2c(c1)OCO2 |  |
| > 100000 nM | > 10000 nM | Cc1cccc(-c2ccccc2)c1Nc1nc(O)nc(NCc2ccc3c(ccn3S(C)(=O)=O)c2)n1 |  |
| 4400 nM | 2800 nM | Cc1cccc(-c2ccccc2)c1Nc1nc(O)nc(NCc2ccc3c(c2)OCCCO3)n1 |  |
| 90 nM | 400 nM | Oc1nc(NCc2ccc3occc3c2)nc(Nc2c(F)cccc2-c2ccccc2)n1 |  |
| 5100 nM | 1500 nM | Cc1cccc(-c2ccccc2)c1N(C)c1nc(O)nc(NCc2ccc3occc3c2)n1 |  |
| > 100000 nM |  | CCN(Cc1ccc2occc2c1)c1nc(O)nc(Nc2c(F)cccc2-c2ccccc2)n1 |  |
| 83 nM | 120 nM | Cc1cccc(-c2ccccc2)c1Nc1nc(O)nc(N(C)Cc2ccc3occc3c2)n1 |  |
